# An excerpt weighted towards active compounds, which were near 4.6% of everything screened.
# TAAR1 agonist: human TAAR1 agonists, primary screen, Fluo-8 calcium fluorescence, CHO RD-HGA16 cells; AID 624467, 2012; Trace amine-associated receptor 1 (Homo sapiens), Q96RJ0; vehicle wells 0%, saturating PEA agonist 100%; activation, % at 3 µM; actives 0.99% (n = 360,000);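 active = activation above the mean activation of all test compounds in the run plus 3 SD, cut at about 38% in these data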
#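 Test system: RD-HGA16 (CHO) cells co-expressing Gα16 and hTAAR1 | Doses: Single dose, 3 µM | Schedule: 17-24 h seeding, 75 min 37 °C dye, 30 min RT | Evaluation: % activation from peak over basal fluorescence ratio, DMSO-to-PEA scaled | Technique: Kinetic Fluo-8 calcium fluorescence | Benchmarks: Low control DMSO, high control PEA (EC100)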
# GPR7 antag: GPR7 receptor antagonists, primary screen, cell-based, fluorescence, single concentration. GPR7-expressing cells, fluorescence antagonist assay. inhibition, % at 4.4 µM. actives 1.1% (n = 290,000); in the data active = inhibition above about 16%, passing the limit was not always enough;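 also: cells stimulated with the agonist NPW; 0% = agonist with vehicle and 100% = vehicle without agonist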
# OX1R antag-1: antagonists of human orexin 1 receptor (OX1R); Orexin/Hypocretin receptor type 1 (Homo sapiens), O43613; OX1R-expressing cells, FRET antagonist read-out; actives 1.8% (n = 330,000); inhibition, % at 6.6 µM; AID 485270, 2010; in the data active = inhibition mostly above about 38%, no sharp cut-off; inactive = mostly below about 40%;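 also: 0% = agonist challenge alone and 100% = reference antagonist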
# Target sequence (O43613 whole entry, looked up): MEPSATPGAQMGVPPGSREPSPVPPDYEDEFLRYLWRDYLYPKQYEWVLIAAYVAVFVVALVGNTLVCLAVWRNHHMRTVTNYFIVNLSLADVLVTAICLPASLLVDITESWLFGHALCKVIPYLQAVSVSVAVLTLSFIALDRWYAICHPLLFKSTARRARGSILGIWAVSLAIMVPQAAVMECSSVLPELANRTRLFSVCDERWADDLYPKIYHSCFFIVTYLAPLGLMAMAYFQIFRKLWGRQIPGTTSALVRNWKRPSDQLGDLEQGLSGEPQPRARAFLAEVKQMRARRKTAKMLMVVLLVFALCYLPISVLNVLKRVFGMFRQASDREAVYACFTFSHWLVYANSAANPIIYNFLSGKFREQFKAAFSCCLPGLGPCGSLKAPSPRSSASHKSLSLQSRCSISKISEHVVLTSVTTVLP
# TAAR1 antagonist: human TAAR1 antagonists, primary screen, Fluo-8 calcium fluorescence, CHO RD-HGA16 cells | Trace amine-associated receptor 1 (Homo sapiens), Q96RJ0 | antagonist | inhibition, % at 3 µM | actives 1.5% (n = 360,000) | AID 624466, 2012;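 active = inhibition above a per-plate cutoff, the mean inhibition of test compounds on that plate plus 3 SD, cut at about 49% in these data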;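 also: 0% = DMSO plus EC80 beta-PEA response and 100% = DMSO alone without agonist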
#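 Assay system: CHO-derived RD-HGA16 cells stably expressing human TAAR1 plus Gα16. Timing: 140 s kinetic read after compound, 140 s after agonist. Technique: kinetic Fluo-8 calcium fluorescence measurement. Measure: % inhibition of agonist calcium response.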
# OX1R antag-2: OX1R (HCRTR1) antagonists, primary screen, fluorescence, CHO/OX1R cells, Fluo-8 calcium, orexin A. actives 0.43% (n = 330,000). Fluo-8 calcium fluorescence. Orexin/Hypocretin receptor type 1 (Homo sapiens), O43613. inhibition, % at 5 µM. AID 434989, 2010;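 active = inhibition above its plate's threshold, mean inhibition of all tested compounds on the plate plus 3 SD, cut at about 37% in these data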;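 also: 0% = orexin A challenge wells and 100% = SB-334867-A antagonist wells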
# CHO parental Ca: ATP-evoked calcium signal inhibitors, parental CHO, primary screen, counter-screen for OX1R antagonist project, cell-based, fluorescence, Fluo-8 calcium dye; inhibition, % at 5.6 µM; actives 0.63% (n = 330,000); parental CHO-K1, ATP-induced calcium, Fluo-8 fluorescence;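 active = inhibition above that plate's mean sample inhibition plus 3 SD, cut at about 26% in these data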;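 also: 0% = ATP-challenged DMSO wells and 100% = DMSO wells without ATP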
#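 Material – parental CHO cells · Reagent – ATP stimulus · Compound – single nominal dose of 5.6 µM per compound · Detection – Fluo-8 fluorescence · Read-out basis – percent inhibition of calcium signal · Controls – ATP-challenged DMSO wells low, unchallenged DMSO wells high · Repeats – no replicates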
# An asterisk follows results filed as active; / = no result shown.
SMILES,TAAR1 agonist,GPR7 antag,OX1R antag-1,TAAR1 antagonist,OX1R antag-2,CHO parental Ca
CC(OC(=O)C1CC(=O)N(Cc2ccccc2)C1)C(=O)Nc1cccc(C#N)c1 (centres undefined),1,-14,9,-8,-33,-21
COc1ccc(CC(=O)Nc2ccc(C(C)=O)cc2)cc1,0,25*,21,7,-72,-4
O=C(Nc1ccc(/C=C/c2nc3ccccc3o2)cc1)c1c(F)cccc1F,9,9,36,53*,-26,-20
Cc1ccc(OCCCCn2cnc3ccccc32)cc1,4,-1,16,-27,21,4
CCCc1nc2sc3ccccc3c(=O)c2c(=O)n1Cc1ccc(OC)cc1,2,-9,8,-25,-26,-15
O=C(CSc1nnc(-c2ccccc2)n1Cc1ccco1)Nc1ccc2c(c1)OCCO2,7,18,48*,7,-14,-10
COCc1cc(N2CCNC[C@H]2C)ccc1N1CCN(Cc2ccccc2)[C@@H](C)C1,3,/,/,-7,/,/
COC(=O)N/N=C/c1cc(OC)c(O)c([N+](=O)[O-])c1,3,-2,51*,3,-18,-4
CSc1ccc2c(c1)C(N1CCN(C)CC1)Cc1ccccc1S2 (centres undefined),13,35*,9,36,20,12
COc1ccc(C(=O)Nc2ccc(C3CC3(Cl)Cl)cc2)cc1 (centres undefined),4,-8,39,-10,10,37*
CC1(C)c2[nH]c3ccccc3c2C[C@H]2C(=O)N(Cc3cccc(F)c3)C(=O)N21,12,/,11,19,-22,-6
Cc1c(NC(=S)NC(=O)c2ccc(Cl)cc2)c(=O)n(-c2ccccc2)n1C,0,/,3,-12,-30,-11
O=c1ccn([C@@H]2O[C@H](CNCc3cccn3-c3nccs3)[C@@H](O)[C@H]2O)c(=O)[nH]1,1,/,/,10,/,/
CCOC(=O)c1ccc(NC(=O)c2ccc(C)c(S(=O)(=O)N3CCOCC3)c2)cc1,25,23,40,80*,5,11
CN(C)c1ccc(NC(=O)/C=C/c2c(Cl)cccc2Cl)cc1,2,5,72*,-17,9,-4
CCCCn1c(N)c(N(CCC(C)C)C(=O)c2ccc([N+](=O)[O-])s2)c(=O)[nH]c1=O,4,/,37*,-2,-41,-22
COc1c2ccoc2c(OC[C@@H](O)C(C)(C)OC)c2oc(=O)ccc12,1,-6,11,3,-5,-7
COC(=O)[C@@]12CCCCN1[C@H](c1ccc(SC3CCCCC3)cc1)[C@@H]1C(=O)N(C)C(=O)[C@@H]12,4,/,0,5,-16,-21
N#Cc1nc(-c2ccc(Cl)cc2)oc1NCc1ccco1,1,0,28,12,10,44*
C[C@H](O)[C@@H]1C(=O)N2CCc3c([nH]c4ccccc34)[C@@H]2C[C@@H]1N(C)C(=O)Nc1cc(Cl)cc(Cl)c1,4,/,/,20,/,/
CC(C)(C)c1ccc(OCCn2nc(C(=O)O)c3ccccc3c2=O)cc1,6,-23,21,49*,46*,29*
COc1ccc(-c2csc(NC(=S)NC(=O)c3ccco3)n2)cc1,3,-12,8,13,-1,-5
COc1ccc(C)cc1NC(=O)C1CCCN(S(=O)(=O)c2cccs2)C1 (centres undefined),0,-8,37*,-9,-13,-21
CCOc1ccc(NC(=O)CSc2ncc(-c3ccc(F)cc3)n2Cc2ccco2)cc1,-1,6,16,-28,12,-3
CNc1ncnc2c1ncn2[C@H]1CN(CCc2ccccc2)C[C@@H](CO)O1,21,/,/,-20,/,/
Cc1ccc(CC(=O)NCCCn2ccnc2)cc1,0,3,17,-16,-12,10
CN(Cc1nc2ccccc2c(=O)[nH]1)C(=O)c1ccccc1OCc1ccc(Cl)cc1,7,/,56*,21,27,-25
CC(NC(=O)CCSCc1ccccc1F)c1ccccc1 (centres undefined),0,16,5,-7,-9,-8
